# Screens: PubChem, SRMLSC
# This excerpt belongs to a sample that is enriched for hits.
# H69AR inhibit – blocks growth of human H69AR lung tumor cells; H69AR lung tumor viability, ATP luminescence, 72 h; hits give low values; viability, % at 10 µM; 85,000 compounds, 6% hits;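 active means viability at or below 40%; inactive means viability above 40%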;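 further: multidrug resistant small cell line overexpressing MRP-1 efflux transporter; 100% = mean luminescence of untreated control wells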
# HCT116 bCat-KO – beta-catenin-lacking colon tumor cell growth suppression; viability, % at 10 µM; HCT116 beta-catenin knockout viability, CellTiter-Glo, 60 h; hits give low values; 140,000 compounds, 1.5% hits;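 active means viability at or under a set limit, the compound median less 4 SD, cut at about 6% in these data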;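 further: 0% = Hyamine 1622 control at 20 µM and 100% = untreated cell control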
# PTEN del growth – growth suppressors of cells with PTEN tumor suppressor deletion. HCT116 PTEN-null viability, CellTiter-Glo, 60 h; hits give low values. viability, % at 10 µM. 140,000 compounds, 1.2% hits. AID 827;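 active means viability at or below a set limit, 4 SD under the median of all tested compounds, cut at about 3.7% in these data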;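 further: PTEN knockout HCT116 line with beta catenin targeted HCT116 as companion control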
# HUVEC prolif 384 – human endothelial cell proliferation inhibition; HUVEC proliferation, CellTiter-Glo luminescence, 72 h; hits give low values; 86,000 compounds, 1.1% hits; viability, % at 10 µM (by protocol);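 active means viability at or below 30%; inactive means viability above 30%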;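 further: 100% = median luminescence of DMSO-only cell control wells on each plate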
# Lung fibro prol – blocks proliferation of human lung fibroblasts; LL 47 human lung fibroblast viability, ATP luminescence; hits give low values; 85,000 compounds, 1.1% hits; viability, % at 10 µM;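 active means viability at or below 50% in the single dose screen; inactive means viability above 50%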;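 further: compound exposure lasted 72 h before the ATP readout; 100% = median luminescence of untreated cell-only wells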
#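 Material: human LL 47 lung fibroblast cells; quantity: 1,150 cells/well; medium: IMEM plus 15% FBS; doses: 0.1% DMSO in all compound wells; timing: overnight attachment after seeding, then 72 h compound exposure at 37 °C; detection: CellTiter-Glo luminescence; measure: % viability of median cell-only signal; controls: cell-only wells, no compound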
# Starred values were filed as active, the others as inactive; / = no result given.
SMILES,H69AR inhibit,HCT116 bCat-KO,PTEN del growth,HUVEC prolif 384,Lung fibro prol
O=C(NCC1CCCO1)/C(=C\c1ccc(Cl)cc1)NC(=O)c1ccccc1 (centres undefined),/,94,98,/,/
CCOC(=O)C1CCCN(c2cc(NCCCO)c([N+](=O)[O-])c3nonc23)C1 (centres undefined),/,93,95,/,/
O=C(OCn1ncc(Cl)c(Cl)c1=O)c1cccc(C(F)(F)F)c1,/,8,8,/,/
CC(C)NC(=O)c1ccc2c(c1)S(=O)(=O)c1ccccc1C2=O,83,104,102,105,107
N#CC1=C(N)N2C(=C(C#N)C1c1cccc(Br)c1)Nc1ccccc12 (centres undefined),/,3.2*,2.0*,/,/
NC(=S)N/N=C/c1ccc(-c2ccc(Cl)c(Cl)c2)o1,51,53,56,69,81
COc1ccc(S(=O)(=O)N(CC(=O)NCc2cccnc2)c2ccc(F)cc2)cc1OC,/,97,106,/,/
CCOc1cc(/C=N/NC(N)=O)cc(Br)c1OCC(=O)Nc1ccccc1C,/,78,79,/,/
COc1ccccc1N1CCN(C(=O)c2oc3cc(C)cc(C)c3c2C)CC1,23*,69,64,80,91
CC(C)(C)c1nnc2sc(SCCN3C(=O)c4ccccc4C3=O)nn2c1=O,78,87,86,97,98
CC(C)OC(=O)c1c2nc3ccccc3nc2n2c1[nH]c(=O)c1ccccc12,33*,24,31,65,63
COc1ccc2sc3c(=O)[nH]c4ccccc4c3c2c1,/,31,29,/,/
CCn1c(C)nc([N+](=O)[O-])c1Sc1ccc(F)cc1,/,76,71,/,/
Oc1ccc(N=Nc2c(O)ccc3ccccc23)cc1,/,47,47,/,/
Cc1ccc(-n2nnc3c(=O)n(Cc4cccc(C)c4)cnc32)cc1,102,97,101,106,99
Cc1ccc(CNc2oc(-c3ccco3)nc2S(=O)(=O)c2ccccc2)cc1,97,91,84,99,95
CCN1CCN(c2cc(C)c3cc(NC(=O)c4ccc(OC)c(OC)c4)ccc3n2)CC1,19*,8,23,65,42*
Cc1nc(C)c(C(=O)N/N=C/c2cn(C)c3ccccc23)s1,/,63,53,/,/
Cn1cc(C(=O)NC2CCCCCC2)c(=O)c2cc(S(=O)(=O)N3CCCC3)ccc21,54,31,29,81,/
CN1CCN(Cn2cc(/C=C/C(=O)c3ccccc3)c3ccccc32)CC1,12*,74,83,66,92
Cc1ccc(-c2nc3cccnc3s2)cc1NS(=O)(=O)c1ccc2c(c1)OCCO2,21*,73,79,70,91
COc1cc(CNC2CCCC2)cc(Cl)c1OCc1ccc(F)cc1,/,48,64,/,/
Cc1ccccc1-c1cc(-c2ccccc2O)n[nH]1,33*,22,34,42,77
CC(C)NCC(O)Cn1c2c(c3ccccc31)CCc1c-2cnn1-c1ccccc1 (centres undefined),/,1.5*,2.0*,/,/
CC(C)n1cc(/C=C2/NC(=O)N(c3cccc(Cl)c3)C2=O)c2ccccc21,18*,29,27,57,80
SMILES,H69AR inhibit,HCT116 bCat-KO,PTEN del growth,HUVEC prolif 384,Lung fibro prol
O=C1CN(C(=O)c2cc(Br)c(Br)s2)c2ccccc2N1,16*,33,31,42,79
CCOc1c(Br)cc(CNCc2cccs2)cc1OC,/,92,91,/,/
Cc1cc2oc(=O)cc(CN3CCN(C/C=C/c4ccccc4)CC3)c2cc1O,/,2.3*,2.8*,/,/
Cc1ccc(Cl)cc1NC(=O)c1ccccc1OCC(=O)Nc1ccc(Cl)cc1,/,27,2.9*,/,/
C=CCN1C(=O)C2(NNc3ccccc3O2)c2ccccc21 (centres undefined),13*,77,75,23*,76
CCCCOc1ccccc1NC(=O)c1ccco1,82,96,98,94,99
CCN(CC)CCNC(=O)Cc1nn(CC)c(=O)c2ccccc12,108,110,105,113,97
Cc1cc(C)c(C(=O)Nc2ccc(Br)c(C(F)(F)F)c2)c(C)c1,/,57,32,/,/
COc1ccc2c3c(c(=O)oc2c1OCC(=O)O)CCCC3,/,95,109,/,/
CCC(C)NC(=O)CSc1nc(-c2cccs2)cc(C(F)(F)F)n1 (centres undefined),/,91,91,/,/
Cc1nn(-c2ccccn2)c2c1-c1nc(N)ncc1CC2,68,98,91,81,102
O=C(Nc1cccc(S(=O)(=O)N2CCCCC2)c1)Nc1ccc(Cl)cc1Cl,/,1.5*,1.4*,/,/
NC1=C([N+](=O)[O-])C(c2ccc(F)cc2)C2=C(CCCC2=O)O1 (centres undefined),/,100,101,/,/
